Measurements taken from ChEMBL document CHEMBL4400536, “Design and synthesis of aminothiazole based Hepatitis B Virus (HBV) capsid inhibitors” (Eur J Med Chem, 2019).
The source made the active and inactive calls. No cut-off for these calls is given here.

Tests used:
[1] = biological target: Core antigen (Hepatitis B virus) (UniProt Q03732); assay: Inhibition of GFP-fused Hepatitis B Virus capsid expressed in HEK293T cells at 50 uM after 48 hrs relative to control; assay type: cell-based
Method in brief: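 BiFC assay: HBc fused to Venus fragments VN (1–154) and VC (155–239) were co-transfected into 293T cells, then compounds were added. The dose series used 0, 0.5, 5 and 50 μM; SAR used 50 μM as percent inhibition. After 48 h, reconstituted fluorescence was read as mean fluorescent intensity on a plate reader, with fluorescence microscopy images.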

[2] = Cytotoxicity against human HepG2.2.15 cells; assay type: cell-based, HepG2 2.2.15

Sequence of Core antigen (Hepatitis B virus) (Q03732 as listed by the source): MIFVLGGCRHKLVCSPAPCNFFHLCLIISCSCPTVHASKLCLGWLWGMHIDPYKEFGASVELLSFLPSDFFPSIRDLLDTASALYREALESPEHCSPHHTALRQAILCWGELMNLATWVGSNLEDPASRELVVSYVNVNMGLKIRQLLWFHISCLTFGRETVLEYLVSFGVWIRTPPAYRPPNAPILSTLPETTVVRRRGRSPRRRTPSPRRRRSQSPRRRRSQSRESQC

SMILES	inhibition [1]	CC50 [2]
COc1ccc(Br)c(COC(c2ccccc2)c2cnc(NC(=O)c3cccs3)s2)c1 (stereo unspecified)	45%	–
Clc1ccc(C(Oc2ccc3cc(Br)ccc3c2)c2cnc(NCC3CCCCC3)s2)cc1 (stereo unspecified)	61%	–
O=S(=O)(Nc1ncc(C(Oc2ccc3cc(Br)ccc3c2)c2ccc(Cl)cc2)s1)c1cccs1 (stereo unspecified)	44%	–
COc1ccc(C(=O)Nc2ncc(C(Oc3ccc4ccc(Br)cc4c3)c3ccc(S(C)(=O)=O)cc3)s2)cc1 (stereo unspecified)	inactive	–
CCN(CC)C(=O)Nc1ncc(C(Oc2ccc3cc(Br)ccc3c2)c2ccc(Cl)cc2)s1 (stereo unspecified)	67%	–
O=C(Nc1ncc(Cc2ccc(F)cc2)s1)C1CCCCC1	inactive	> 50 µM
O=C(Nc1ncc(C(Oc2ccc3cc(Br)ccc3c2)c2ccc(Cl)cc2)s1)C1CC1 (stereo unspecified)	67%	–
CC(C)(C)OC(=O)Nc1ncc(C(Oc2ccc(Cc3ccccc3)cc2)c2ccc(Cl)cc2)s1 (stereo unspecified)	inactive	> 50 µM
O=C(Nc1ncc(C(Oc2ccc3cc(Br)ccc3c2)c2ccc(Cl)cc2)s1)C1CCCO1 (stereo unspecified)	35%	–
O=C(Nc1ncc(Cc2ccc(Br)cc2)s1)c1cccs1	inactive	> 50 µM
COCCCNc1ncc(C(Oc2ccc3cc(Br)ccc3c2)c2ccc(Cl)cc2)s1 (stereo unspecified)	38%	–
CC(C)(C)OC(=O)Nc1ncc(C(Oc2ccc(OCc3ccccc3)cc2)c2ccc(Cl)cc2)s1 (stereo unspecified)	inactive	> 50 µM
O=C(Nc1ncc(Cc2ccc(F)cc2)s1)c1ccccc1	60%	–
CC(=O)O[C@@H]1OC(C(=O)Nc2ncc(C(Oc3ccc4cc(Br)ccc4c3)c3ccc(Cl)cc3)s2)[C@@H](OC(C)=O)[C@@H](OC(C)=O)[C@H]1OC(C)=O (stereo partly specified)	40%	–
O=S(=O)(Nc1ncc(C(Oc2ccc3cc(Br)ccc3c2)c2ccc(Cl)cc2)s1)c1cccc2nsnc12 (stereo unspecified)	50%	–
CC(C)(C)OC(=O)Nc1ncc(C(Oc2cccc(C#N)c2)c2ccc(Cl)cc2)s1 (stereo unspecified)	inactive	> 50 µM
N#Cc1cccc(C(=O)Nc2ncc(C(Oc3ccc4cc(Br)ccc4c3)c3ccc(Cl)cc3)s2)c1 (stereo unspecified)	70%	> 50 µM
CC(C)(C)OC(=O)Nc1ncc(C(Oc2ccc(F)c(Cl)c2)c2ccc(Cl)cc2)s1 (stereo unspecified)	inactive	> 50 µM
O=C(Nc1ncc(C(Oc2ccc3cc(Br)ccc3c2)c2ccc(Cl)cc2)s1)c1ccc(F)cc1F (stereo unspecified)	51%	–
O=C(Nc1ncc(C(Oc2ccc3cc(Br)ccc3c2)c2ccc(Cl)cc2)s1)c1ccc(Cl)nc1 (stereo unspecified)	45%	–

SMILES	inhibition [1]	CC50 [2]
O=C(CCCCC(=O)Nc1ncc(Cc2ccc(F)cc2)s1)Nc1ncc(Cc2ccc(F)cc2)s1	inactive	> 50 µM
COc1ccc(C(=O)Nc2ncc(C(Oc3ccc4cc(Br)ccc4c3)c3ccc(F)cc3)s2)cc1 (stereo unspecified)	76%	> 50 µM
COc1ccc(C(=O)Nc2ncc(C(Oc3ccc4cc(Br)ccc4c3)c3ccc(C#N)cc3)s2)cc1 (stereo unspecified)	inactive	–
COCCc1ccc(OC(c2ccc(Cl)cc2)c2cnc(NC(=O)OC(C)(C)C)s2)cc1 (stereo unspecified)	inactive	> 50 µM
O=C(Nc1ncc(C(OCc2ccc(F)cc2F)c2ccccc2)s1)c1cccs1 (stereo unspecified)	26%	–
O=C(Nc1ncc(C(Oc2ccc3cc(Br)ccc3c2)c2ccc(Cl)cc2)s1)c1cccs1 (stereo unspecified)	47%	–
O=S(=O)(Nc1ncc(C(Oc2ccc3cc(Br)ccc3c2)c2ccc(Cl)cc2)s1)c1ccc(Cl)cc1 (stereo unspecified)	50%	–
O=C(Nc1ncc(Cc2ccc(Cl)cc2)s1)c1ccc(F)cc1F	inactive	–
O=C(Nc1ncc(C(Oc2ccc3cc(Br)ccc3c2)c2ccc(Cl)cc2)s1)C1CCOCC1 (stereo unspecified)	66%	–
O=C(Nc1ncc(C(Oc2ccc3cc(Br)ccc3c2)c2ccc(Cl)cc2)s1)c1ccc(F)cc1 (stereo unspecified)	50%	–
O=S(=O)(Nc1ncc(C(Oc2ccc3cc(Br)ccc3c2)c2ccc(Cl)cc2)s1)c1ccc2c(c1)CCO2 (stereo unspecified)	inactive	> 50 µM
CCc1ccc(S(=O)(=O)Nc2ncc(C(Oc3ccc4cc(Br)ccc4c3)c3ccc(Cl)cc3)s2)cc1 (stereo unspecified)	inactive	> 50 µM
O=C(Nc1ncc(C(OCc2ccc(Br)cc2)c2ccccc2)s1)c1cccs1 (stereo unspecified)	64%	–
Cc1ccc(C)c(S(=O)(=O)Nc2ncc(C(Oc3ccc4cc(Br)ccc4c3)c3ccc(Cl)cc3)s2)c1 (stereo unspecified)	inactive	> 50 µM
O=C(Nc1ncc(C(OCc2ccc(F)cc2Br)c2ccccc2)s1)c1cccs1 (stereo unspecified)	27%	–
Clc1ccc(C(Oc2ccc3cc(Br)ccc3c2)c2cnc(NCC3CCOCC3)s2)cc1 (stereo unspecified)	43%	–
Cc1ccc(C(=O)Nc2ncc(Cc3ccc(F)cc3)s2)cc1	53%	–
O=S(=O)(Nc1ncc(C(Oc2ccc3cc(Br)ccc3c2)c2ccc(Cl)cc2)s1)c1ccc2ccccc2c1 (stereo unspecified)	inactive	> 50 µM
Cc1ccc(C(=O)Nc2ncc(C(Oc3ccc4cc(Br)ccc4c3)c3ccc(Cl)cc3)s2)cc1 (stereo unspecified)	71%	–
Cc1ccc(S(=O)(=O)Nc2ncc(C(Oc3ccc4cc(Br)ccc4c3)c3ccc(Cl)cc3)s2)c2ccccc12 (stereo unspecified)	inactive	> 50 µM

SMILES	inhibition [1]	CC50 [2]
COc1ccc(COC(c2ccccc2)c2cnc(NC(=O)c3cccs3)s2)cc1 (stereo unspecified)	64%	–
O=C(Nc1ncc(Cc2ccc(F)cc2)s1)c1ccc(Cl)cc1Cl	inactive	> 50 µM
O=S(=O)(Nc1ncc(C(Oc2ccc3cc(Br)ccc3c2)c2ccc(Cl)cc2)s1)c1ccc(Cl)nc1 (stereo unspecified)	30%	–
CC(C)(C)C(=O)Nc1ncc(C(Oc2ccc3cc(Br)ccc3c2)c2ccc(Cl)cc2)s1 (stereo unspecified)	47%	–
Cc1ccc(COC(c2ccccc2)c2cnc(NC(=O)c3cccs3)s2)cc1 (stereo unspecified)	64%	–
O=C(Nc1ncc(C(Oc2ccc3cc(Br)ccc3c2)c2ccc(Cl)cc2)s1)c1ccccc1 (stereo unspecified)	58%	–
Cc1cc(C(C)C)ccc1OC(c1ccc(Cl)cc1)c1cnc(NC(=O)OC(C)(C)C)s1 (stereo unspecified)	inactive	> 50 µM
O=C(Nc1ncc(C(Oc2ccc3cc(Br)ccc3c2)c2ccc(Cl)cc2)s1)c1cc(F)c(F)cc1F (stereo unspecified)	44%	–
O=C(Nc1ncc(C(OCc2ccc(Cl)cc2)c2ccccc2)s1)c1cccs1 (stereo unspecified)	59%	–
COCCNc1ncc(C(Oc2ccc3cc(Br)ccc3c2)c2ccc(Cl)cc2)s1 (stereo unspecified)	37%	–
O=C(Nc1ncc(Cc2ccc(Br)cc2)s1)c1ccc2ccccc2c1	inactive	> 50 µM
COC(=O)CCCCNc1ncc(C(Oc2ccc3cc(Br)ccc3c2)c2ccc(Cl)cc2)s1 (stereo unspecified)	40%	–
O=C(Nc1ncc(C(OCc2ccc3ccccc3c2)c2ccccc2)s1)c1cccs1 (stereo unspecified)	47%	–
CCCCC(CC)CNc1ncc(C(Oc2ccc3cc(Br)ccc3c2)c2ccc(Cl)cc2)s1 (stereo unspecified)	55%	–
COc1ccc(C(=O)Nc2ncc(C(Sc3ccc4ccccc4c3)c3ccc(Cl)cc3)s2)cc1 (stereo unspecified)	49%	–
CCCCCC(=O)Nc1ncc(C(Oc2ccc3cc(Br)ccc3c2)c2ccc(Cl)cc2)s1 (stereo unspecified)	inactive	> 50 µM
Cc1noc(C)c1C(=O)Nc1ncc(C(Oc2ccc3cc(Br)ccc3c2)c2ccc(Cl)cc2)s1 (stereo unspecified)	64%	–
CCOC(=O)CCCNc1ncc(C(Oc2ccc3cc(Br)ccc3c2)c2ccc(Cl)cc2)s1 (stereo unspecified)	35%	–
O=C(Nc1ncc(Cc2ccc(F)cc2)s1)c1ccc(Br)cc1	inactive	> 50 µM
O=C(Nc1ncc(C(Oc2ccc3cc(Br)ccc3c2)c2ccc(Cl)cc2)s1)c1ccc(Br)cc1 (stereo unspecified)	inactive	> 50 µM
